Columns and labels:
[1] = biological target: T1, Poly(ADP-ribose) glycohydrolase (Homo sapiens, UniProt Q86W56); assay: Inhibition of human full length PARG using Bt-NAD ribosylated PARP1 substrate after 10 mins by TR-FRET assay
[2] = biological target: T1, Poly(ADP-ribose) glycohydrolase; assay: Inhibition of PARG in human HeLa cells assessed as induction of MMS-induced PAR chains preincubated for 1 hr followed by MMS addition and measured after 1 hr by Alexofluor 488-conjugated secondary antibody and Hoechst 33342 staining based assay; assay type: cell-based
Summary of the method: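 Acute (1 h) cell-based proof-of-mechanism assay measuring persistence of PAR chains, i.e. blockade of PARG-mediated PAR degradation, across a dose range. EC50 values are means of at least 4 independent measurements, with standard deviations.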

[3] = Clearance in human liver microsomes
[4] = Clearance in mouse liver microsomes

T1 sequence (Q86W56 whole entry): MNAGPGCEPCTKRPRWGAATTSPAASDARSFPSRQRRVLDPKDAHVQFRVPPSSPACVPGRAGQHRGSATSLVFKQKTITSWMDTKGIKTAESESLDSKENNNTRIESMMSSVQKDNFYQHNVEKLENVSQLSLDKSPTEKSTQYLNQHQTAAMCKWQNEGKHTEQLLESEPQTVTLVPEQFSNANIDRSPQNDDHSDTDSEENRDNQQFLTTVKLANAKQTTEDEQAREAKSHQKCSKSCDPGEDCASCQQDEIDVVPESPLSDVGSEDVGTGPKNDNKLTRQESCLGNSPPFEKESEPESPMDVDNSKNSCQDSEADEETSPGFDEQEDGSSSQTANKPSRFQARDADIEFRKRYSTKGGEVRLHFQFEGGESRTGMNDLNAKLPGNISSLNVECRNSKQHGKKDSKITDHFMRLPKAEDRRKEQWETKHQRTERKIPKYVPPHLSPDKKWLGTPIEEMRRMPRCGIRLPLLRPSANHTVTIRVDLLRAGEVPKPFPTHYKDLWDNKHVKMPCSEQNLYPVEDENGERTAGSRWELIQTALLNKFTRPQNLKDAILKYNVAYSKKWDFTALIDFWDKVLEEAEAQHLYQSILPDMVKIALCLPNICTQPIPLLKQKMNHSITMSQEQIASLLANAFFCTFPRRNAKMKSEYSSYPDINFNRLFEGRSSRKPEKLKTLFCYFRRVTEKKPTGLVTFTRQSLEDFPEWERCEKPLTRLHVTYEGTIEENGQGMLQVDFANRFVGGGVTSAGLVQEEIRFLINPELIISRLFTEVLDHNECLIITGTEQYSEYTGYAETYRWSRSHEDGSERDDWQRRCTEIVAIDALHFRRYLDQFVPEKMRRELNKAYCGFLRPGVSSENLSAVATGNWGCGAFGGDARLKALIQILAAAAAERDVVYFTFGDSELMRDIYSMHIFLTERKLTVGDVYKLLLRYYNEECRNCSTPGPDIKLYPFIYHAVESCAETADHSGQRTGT

SMILES | EC50 [1] [nM] | EC50 [2] [nM] | microsomal CLint [3] [µL/min/mg] | microsomal CLint [4] [µL/min/mg]
Cc1cc(Cn2c(=O)c3cc(S(=O)(=O)NC4(C)CC4)ccc3n(Cc3cc(C)nn3C)c2=O)on1 | 38 | 120 | 37 | 
Cn1c(=O)c2cc(S(=O)(=O)NC3(C#N)CC3)ccc2n(C)c1=O | 5000 | 14000 |  | 
N#CC1(NS(=O)(=O)c2ccc3c(c2)C(=O)c2ccccc2C3=O)CC1 | 3300 | 19000 |  | 
CCn1c(=O)c2cc(S(=O)(=O)NC3(C#N)CC3)ccc2n(CC)c1=O | 1800 | 5600 |  | 
Cc1ncc(Cn2c(=O)c3cc(S(=O)(=O)NC4(C)CC4)ccc3n(Cc3sc(C)nc3C)c2=O)s1 | 4.8 | 9.2 | 140 | 
Cc1cc(Cn2c(=O)n(CC#N)c(=O)c3cc(S(=O)(=O)NC4(C)CC4)ccc32)n(C)n1 | 280 | 560 | 20 | 
Cc1cc(Cn2c(=O)c3cc(S(=O)(=O)NC4(C)CC4)ccc3n(CC3CC3)c2=O)on1 | 55 | 49 | 80 | 
Cn1c(=O)[nH]c2ccc(S(=O)(=O)NC3(C)CC3)cc2c1=O | 4000 | 8100 |  | 
CCn1c(=O)n(Cc2cc(C)no2)c(=O)c2cc(S(=O)(=O)NC3(C)CC3)ccc21 | 330 | 120 | 26 | 
Cc1nc(C)c(Cn2c(=O)n(Cc3cnn(C)c3)c(=O)c3cc(S(=O)(=O)NC4(C)CC4)ccc32)s1 | 6 | 20 | 97 | 
Cn1c(=O)c2cc(S(=O)(=O)NC3(C)CC3)ccc2n(CC2CCCCC2)c1=O | 560 | 2700 |  | 
C#CCn1c(=O)n(Cc2cnn(C)c2)c(=O)c2cc(S(=O)(=O)NC3(C)CC3)ccc21 | 52 | 130 | 42 | 

Second part, the molecule after the results:

EC50 [1] [nM] | EC50 [2] [nM] | microsomal CLint [3] [µL/min/mg] | microsomal CLint [4] [µL/min/mg] | SMILES
6000 | 6600 |  |  | CC1(NS(=O)(=O)c2ccc3c(c2)C(=O)c2ccccc2C3=O)CC1
240 | 120 | 17 | 30 | CCn1c(=O)n(Cc2nnc(C)s2)c(=O)c2cc(S(=O)(=O)NC3(C)CC3)ccc21
250 | 270 | 10 | 63 | C#CCn1c(=O)n(CC#N)c(=O)c2cc(S(=O)(=O)NC3(C)CC3)ccc21
13000 | 22000 |  |  | O=C1c2ccccc2C(=O)c2cc(S(=O)(=O)NC3CC3)ccc21
29 | 56 | 81 |  | Cn1cc(Cn2c(=O)c3cc(S(=O)(=O)NC4(C)CC4)ccc3n(CC3CC3)c2=O)cn1
 |  | 35 |  | CCn1c(=O)n(Cc2cnn(C)c2)c(=O)c2cc(S(=O)(=O)NC3(C)CC3)ccc21
2800 | 8900 |  |  | Cn1c(=O)c2cc(S(=O)(=O)NC3(C)CC3)ccc2n(CC#N)c1=O
1300 | 3600 |  |  | CCn1c(=O)n(C)c(=O)c2cc(S(=O)(=O)NC3(C)CC3)ccc21
2000 | 6400 |  |  | CN(C)CCn1c(=O)n(C)c(=O)c2cc(S(=O)(=O)NC3(C)CC3)ccc21
1100 | 6100 |  |  | COCCn1c(=O)n(C)c(=O)c2cc(S(=O)(=O)NC3(C)CC3)ccc21
1300 | 2300 |  |  | Cn1c(=O)c2cc(S(=O)(=O)NC3(C)CC3)ccc2n(Cc2ccccc2)c1=O
45 | 82 | 100 |  | C#CCn1c(=O)n(Cc2cnc(C)s2)c(=O)c2cc(S(=O)(=O)NC3(C)CC3)ccc21
1500 | 1100 |  |  | CCn1c(=O)c2cc(S(=O)(=O)NC3(C)CC3)ccc2n(CC)c1=O
710 | 250 |  |  | C#CCn1c(=O)n(C)c(=O)c2cc(S(=O)(=O)NC3(C)CC3)ccc21
100 | 76 | 72 |  | C#CCn1c(=O)n(Cc2cc(C)no2)c(=O)c2cc(S(=O)(=O)NC3(C)CC3)ccc21
> 150000 |  |  |  | COCC(C)(C)NS(=O)(=O)c1ccc2c(c1)C(=O)c1ccccc1C2=O

Reference: ChEMBL document CHEMBL4261639, “Cell-Active Small Molecule Inhibitors of the DNA-Damage Repair Enzyme Poly(ADP-ribose) Glycohydrolase (PARG): Discovery and Optimization of Orally Bioavailable Quinazolinedione Sulfonamides” (J Med Chem, 2018)
